# An excerpt weighted towards active compounds, which were near 1.8% of everything screened.
# M5 PAM = positive allosteric modulators of human muscarinic M5 receptor; CHO-K1 hM5, Fluo-8 calcium, ACh EC20 PAM; 0% = ACh EC20, 100% = ACh EC100; activation, % at 3 µM; 360,000 tested, 0.3% active; AID 624038;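 active = activation above the run cutoff, the mean activation of all test compounds plus 3 SD, cut at about 18% in these data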
# Target sequence (P08912 whole entry, looked up): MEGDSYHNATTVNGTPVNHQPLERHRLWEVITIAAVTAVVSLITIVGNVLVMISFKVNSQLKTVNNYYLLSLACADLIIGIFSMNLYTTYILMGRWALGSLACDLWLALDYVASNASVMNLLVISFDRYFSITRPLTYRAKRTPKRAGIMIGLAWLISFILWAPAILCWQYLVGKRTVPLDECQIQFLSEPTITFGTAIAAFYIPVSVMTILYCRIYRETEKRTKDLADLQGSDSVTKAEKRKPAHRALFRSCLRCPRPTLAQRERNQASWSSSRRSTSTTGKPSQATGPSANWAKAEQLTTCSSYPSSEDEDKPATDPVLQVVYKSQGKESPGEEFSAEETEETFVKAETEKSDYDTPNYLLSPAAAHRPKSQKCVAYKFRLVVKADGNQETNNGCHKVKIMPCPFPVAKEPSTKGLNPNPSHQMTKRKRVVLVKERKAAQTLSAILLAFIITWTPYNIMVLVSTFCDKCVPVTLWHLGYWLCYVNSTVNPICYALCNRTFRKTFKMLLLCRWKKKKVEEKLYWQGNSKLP
#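 system = human M5 receptor in CHO-K1 cells | compound = one concentration, 3 µM final (nominal) | schedule = Post-acetylcholine fluorescence recording 140 s | signal = Fluo-8 calcium dye fluorescence, kinetic read | benchmarks = low control EC20 acetylcholine (0%), high control EC100 acetylcholine (100%) | repeats = singlicate, one well per test compound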
# M5 ag = agonists of human muscarinic M5 receptor (CHRM5) | P08912 | CHO-K1 hM5 cells, Fluo-8 calcium fluorescence; 0% DMSO wells, 100% maximal acetylcholine response | activation, % at 3 µM | 360,000 tested, 0.19% active;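 active = activation above the run's mean over test compounds plus 3 SD, cut at about 23% in these data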;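 also: signal is peak over basal fluorescence ratio across the kinetic read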
# M4 antag = CHRM4 antagonism in calcium assay | CHO-hM4 cells, ACh EC80, Fluo-8 calcium fluorescence | inhibition, % at 3 µM | 360,000 tested, 0.73% active | AID 624125;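 active = inhibition above its plate's cutoff, the mean inhibition of sample wells plus 3 SD, cut at about 27% in these data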;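 also: 0% = acetylcholine EC80 with DMSO and 100% = DMSO without agonist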
# CHRM4 PAM = CHRM4 positive allosteric modulation; AID 624126; activation, % at 3 µM; 360,000 tested, 0.4% active; CHO-K1 hM4/Gqi5, Fluo-8 calcium fluorescence, ACh EC20; 0% = ACh EC20, 100% = maximal ACh;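 active = activation above its plate's cutoff, the mean activation of sample wells plus 3 SD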
# M4 ag = CHRM4 agonism in calcium assay; CHO-K1 hM4/Gqi5, Fluo-8 calcium fluorescence; vehicle 0%, full acetylcholine response 100%; AID 624127; P08173; 360,000 tested, 0.14% active; activation, % at 3 µM;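 active = activation above the run mean over all test wells plus 3 SD, cut at about 32% in these data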;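 also: peak over basal fluorescence ratio per well then scaled between controls; 0% = DMSO wells and 100% = acetylcholine at EC100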
# M5 antag = CHRM5 antagonism in calcium assay; P08912; CHO-hM5 cells, Fluo-8 calcium fluorescence, ACh EC80; inhibition, % at 3 µM; 360,000 tested, 0.59% active; AID 624040;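 active = inhibition above a per-plate cutoff, the mean of that plate's test compounds plus 3 SD, cut at about 27% in these data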;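 also: 0% = acetylcholine EC80 with DMSO and 100% = DMSO without agonist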
# Starred values were filed as active, the others as inactive.
SMILES,M5 PAM,M5 ag,M4 antag,CHRM4 PAM,M4 ag,M5 antag
O=C(CNC(=O)c1nc[nH]c1C(=O)NCC(=O)OCc1ccccc1)OCc1ccccc1,-26.1,6.3,17.4,-8.5,22.2,21.1
O=C(CCC(=O)N/N=C/c1ccccc1O)NCc1ccccc1,-0.1,-4.7,-9.8,9.5,-0.7,-6.7
CCOC(=O)C(C)c1nn(C)c(=O)c2ccccc12 (stereo not given),-18.5,-10.4,3.5,-5.6,5.1,6.8
Cn1ncc([N+](=O)[O-])c1C(=O)N/N=C/c1ccc(F)cc1,3.2,1.1,6.6,30.6*,1.1,-8.4
CCn1nnnc1NCc1ccc(N2CCCC2)cc1,-7.5,-9.5,35.1*,-24.2,0.6,14.1
Cc1cc(SCC(=O)c2cccs2)n2nc(C)c(-c3ccc(Cl)cc3)c2n1,12.7,3.9,-3.5,23.2*,1.4,9.4
O=C(NC(Cc1c[nH]c2ccccc12)C(=O)N/N=C/c1ccc(Cl)cc1)c1cccs1 (stereo not given),-15.4,-1.7,8.0,-11.6,12.8,26.9*
O=C(NCCC1=CCCCC1)C(=O)NCc1ccncc1,0.6,-11.1,-12.0,21.4*,1.7,-12.6
Cc1nc(N)sc1C(=O)N/N=C/c1ccccc1[N+](=O)[O-],12.1,1.4,-11.3,21.6*,3.3,-10.7
C(=C\c1ccco1)/C1=NN(c2ccccc2)C(c2ccco2)C1 (stereo not given),-3.8,5.1,16.0,-6.4,3.1,15.0
CCc1nn(-c2cc(Cl)ccc2OC)c2c1C(=O)CCC2,18.3*,-4.6,-2.5,9.7,-1.4,-11.1
CCN(CC)C(=O)c1ccc(COc2ccc(Cl)c(C)c2)o1,-22.6,2.1,21.2,-10.0,12.1,31.0*
Nc1c(C(=O)Nc2nccs2)sc2nc(-c3cccs3)cc(C(F)(F)F)c12,-11.5,22.0,22.2,-17.1,20.6,34.5*
COC(=O)Cc1[nH]c(=S)[nH]c1C(=O)OC,6.5,-0.5,-4.0,33.3*,1.6,5.0
CN(C)CCn1c2c(c(SCC(=O)Nc3ccccc3)nc1=O)CCCC2,5.6,-3.0,4.7,-0.3,-0.2,-8.2
Cc1ccc(NS(=O)(=O)c2ccc(C(=O)OCC(=O)Nc3cc(C)on3)cc2)cc1,1.6,25.9*,6.6,-5.3,19.1,4.0
O=Cc1c(Nc2cccc(C(F)(F)F)c2)nc2ccccn2c1=O,-7.3,-1.7,-18.5,16.3*,0.6,17.0
O=[N+]([O-])c1ccc2c(c1)C(O)n1nc(-c3ccc(Cl)cc3Cl)nc1S2 (stereo not given),25.1*,-2.8,-18.2,7.4,0.6,0.5
COc1ccc(Cl)cc1C(=O)Nc1ccc(OCC(=O)N2CCOCC2)cc1,18.3*,1.6,6.1,14.4,3.4,-2.4
Nc1ccc(OCc2ccccc2)cc1,-4.3,1.3,-5.0,-0.5,0.1,6.1
CNc1nc(NCc2ccc(C)cc2C)c2sccc2n1,-7.5,4.8,0.7,-5.8,7.0,12.0
CSc1nc2sc3c(c2c(=O)[nH]1)CC(C)(C)OC3,9.5,0.5,9.9,-3.0,-0.1,-0.4
COCCC(=O)N1CCCC(CNS(=O)(=O)c2ccc(OC)cc2)C1 (stereo not given),2.1,5.0,-4.8,2.0,0.7,5.7
CCCCN(C(=O)C1CCC1)c1c(N)n(CCC)c(=O)[nH]c1=O,3.8,0.2,3.9,0.6,0.0,4.4
CC1(C)CC(=O)C(N=Nc2cccc(S(=O)(=O)N3CCOCC3)c2)=C(O)C1,-1.7,-18.1,-8.0,25.4*,2.8,1.3
SMILES,M5 PAM,M5 ag,M4 antag,CHRM4 PAM,M4 ag,M5 antag
Cc1ccc(-c2csc(N3CCN(CCCn4c(-c5ccncc5)nc5ccccc54)CC3)n2)cc1,-24.2,-5.6,12.3,-5.8,6.3,17.6
C[C@@H](NC(=O)c1nc[nH]c1C(=O)OCc1ccccc1)c1ccccc1,-4.1,1.6,-2.3,-0.5,1.6,19.7
O=C(CCNS(=O)(=O)c1ccccc1)NCC1CCCCC1,-3.7,2.3,-0.3,20.7*,1.0,2.3
CN1CCN(S(=O)(=O)c2cccc(C(=O)Oc3ccccc3Cl)c2)CC1,-3.6,-2.1,4.1,-2.9,3.7,5.6
Cc1ccnc(SCc2cc(=O)c(OC(=O)c3ccc(Br)o3)co2)n1,34.4*,0.3,8.6,2.8,0.3,17.4
CC1CC1C(=O)OCC(=O)Nc1ccc(Cl)cn1 (stereo not given),11.6,6.0,-5.8,-0.6,1.1,-8.5
OCc1ccnc2c(O)cccc12,21.5*,-0.3,1.2,6.5,1.3,0.5
COc1cccc(C=Cc2nccc3ccccc23)c1OC,-1.1,-6.2,-5.7,-9.6,3.6,17.1
O=C(Cc1ccc(-c2ccccc2)cc1)NCCN1CCOCC1,8.1,-4.7,-0.4,19.1*,4.4,3.6
CC1(C)CC(=O)C2=C(C1)OC(N)=C(C#N)C2c1cccs1 (stereo not given),-6.0,-1.0,6.1,-7.7,0.2,1.1
Cc1ccc2c(c1)sc[n+]2Cc1ccccc1,20.9*,19.4,21.0,-1.9,-1.3,10.0
CCOc1ccc(C(C)=O)cc1COC(=O)c1ccccc1C(=O)N(C)Cc1ccccc1,-20.6,1.8,-3.7,-3.8,14.3,14.5
COc1ccc(CCC(=O)NCCOc2ccccc2Cl)cc1,-10.1,4.0,-1.1,-14.5,15.2,14.5
O=C(NCCC1CCCCN1S(=O)(=O)c1ccc(F)cc1)C(=O)NCCN1CCOCC1 (stereo not given),7.8,0.3,4.8,-5.4,-0.2,1.2
COc1ccc(CCNc2nc(C)nc3c2oc2ccccc23)cc1OC,-20.7,7.4,22.7,-17.1,21.1,32.5*
CC1CCCN(C(C(=O)NC2CCCCC2)c2cc3c(cc2[N+](=O)[O-])OCO3)C1 (stereo not given),-1.3,-1.1,-10.0,25.3*,-0.4,5.3
COC(=O)[C@]12CCCCC=C1N(Cc1ccc3c(c1)OCO3)C(=O)[C@H](CC(=O)N1CCN(C(=O)C3CC3)CC1)C2,-11.2,3.0,-1.6,-7.6,17.4,16.9
C#CCNC(=O)C[C@@H]1C[C@@]2(C(=O)OC)CCCCC=C2N(CCCCCCCC)C1=O,-2.3,-4.0,-9.8,6.2,0.3,4.0
COc1ccc(CNC(=O)C2CCN(S(=O)(=O)c3ccc(N4CCCC4=O)cc3)CC2)cc1,-2.8,-0.1,1.0,3.2,0.8,6.6
